Drawing on PubChem BioAssay AID1526 (The Scripps Research Institute Molecular Screening Center, 2009), this text covers activation for 18 molecules.

Some of the results follow. Unmarked numbers belong to inactive results. Active and inactive are the calls of the source.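 How the source made its calls: active means activation above a set limit derived from the earlier primary screen (cut at about 12% in these data); inactive means the rest.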

Sequence of Mucolipin-3 (Homo sapiens) (Q8TDD5 whole entry, looked up): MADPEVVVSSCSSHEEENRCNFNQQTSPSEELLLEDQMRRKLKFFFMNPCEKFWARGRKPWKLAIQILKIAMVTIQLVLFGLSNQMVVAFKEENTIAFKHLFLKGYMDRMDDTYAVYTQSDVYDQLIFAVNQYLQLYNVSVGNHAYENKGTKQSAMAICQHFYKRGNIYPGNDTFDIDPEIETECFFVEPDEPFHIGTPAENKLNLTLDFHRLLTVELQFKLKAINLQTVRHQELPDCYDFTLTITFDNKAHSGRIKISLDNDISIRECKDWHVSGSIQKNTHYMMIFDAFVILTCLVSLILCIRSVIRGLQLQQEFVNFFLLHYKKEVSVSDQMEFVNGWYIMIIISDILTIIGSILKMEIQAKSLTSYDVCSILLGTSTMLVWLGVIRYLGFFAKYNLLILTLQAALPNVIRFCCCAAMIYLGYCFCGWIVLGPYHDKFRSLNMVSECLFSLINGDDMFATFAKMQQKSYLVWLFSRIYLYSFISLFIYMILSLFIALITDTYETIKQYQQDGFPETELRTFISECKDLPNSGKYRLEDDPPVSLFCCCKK

The assay addresses Mucolipin-3 (Homo sapiens) (UniProt Q8TDD5). The assay is described as follows: human TRPML3 channel agonists, confirmation, cell-based, HEK293 TRPML3-YFP, Fluo-8 calcium, triplicate (AID 1526). The following applies: Fluo-8 calcium fluorescence, at 3 µM, hits give high values, 100% set by carbachol, 0% by DMSO. In outline: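 Test system: human TRPML3-YFP channel stably expressed in HEK293 cells; Compound: single nominal 3 µM dose per test compound; Incubation: calcium dye loading 1 h at 37 °C, fluorescence read 125 s; Detection: Fluo-8 calcium dye fluorescence; Measure: % activation from peak-to-basal fluorescence ratio, scaled between controls; Repeats: three replicate wells.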
For `O=C(CC(O)(C(F)(F)F)C(F)(F)F)Nc1ccc(Cl)c(Cl)c1`, the activation is 13.9% (active).
For `CCOc1ccc(S(=O)(=O)N2CCCCCC2)c2ccccc12`, the activation was 129% (active).
Regarding `COc1ccc(-c2noc(CN(C)S(=O)(=O)c3ccc(C)cc3)n2)cc1`, the activation was 111% (active).
As to `COc1ccc(N(CCC#N)S(=O)(=O)c2ccc(Cl)cc2)cc1`, the activation is 9.45%.
In the case of `CCN(CC)S(=O)(=O)c1ccc2c3c(cccc13)C(=O)S2`, the activation was 10.5%.
Take `CC1(C)CCCC2=C1CC1C(=O)N(c3ccccc3)C(=O)C1C2` (stereo not drawn): the activation is 14.2% (active).
On to `COc1ccc(Cl)cc1N(CC(=O)N1CCCCC1)S(C)(=O)=O`, for which the activation is 71.9% (active).
For the molecule `COc1cc(/C=C(\C#N)c2nc3c(s2)CC(C)CC3)ccc1O` (stereo not drawn), the activation was 6.5%.
Consider `CCN(CC)C(=O)CC1(c2ccccc2OC)CCOC(C(C)C)C1` (stereo not drawn), for which the activation is 14.7% (active).
With `O=S(=O)(Nc1ccccc1N1CCOCC1)c1ccc(Cl)s1`, the activation is 63% (active).
Regarding `c1ccc2c(C[n+]3csc4ccccc43)cccc2c1`, the activation was 58% (active).
Then `C=C(C)Cn1c(C)cc(C)c(S(=O)(=O)c2ccccc2C)c1=O`, with 27.8% (active).
As to `COc1ccc(S(=O)(=O)N2CCCC2)c(C)c1C`, the activation was 13.6% (active).
Turning to `CCOC(=O)C1=C(NC(=S)NC(=O)c2ccccc2)c2ccccc2CC1(C)C`, the activation was 43.6% (active).
To `CC1CCCC(C)N1C(=O)CN1CCN(c2nc(-c3ccc(F)cc3)cs2)CC1` (stereo not drawn) belongs 20.4% (active); to `Cc1cccc(C)c1N1CCN(S(=O)(=O)N2CCCCC2)CC1`, 79.3% (active); to `COc1ccccc1N(CC(=O)N1CCCCC1)S(=O)(=O)c1ccccc1`, 169% (active).
On to `CC1=CC(C)(C)N(C(=O)CSc2nnc(-c3ccccc3)o2)c2ccc(C)cc21`, for which the activation is 48.3% (active).
